The results in this text go back to ChEMBL document CHEMBL1156777, “Synthesis and antiprotozoal activity of cationic 1,4-diphenyl-1H-1,2,3-triazoles” (J Med Chem, 2010).

In series [1] the test system is L6. The series can be described thus: Cytotoxicity against rat L6 cells after 70 hrs by alamar blue assay. It is filed as cell-based. To be noted: L6, 70 h. In outline: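 Cells were exposed to serial dilutions for 70 h at 37 °C, 5% CO₂, then given resazurin for 2–3 h. IC50 came from sigmoidal curves; two independent runs in duplicate. Top concentration was 90 μg/mL, converted to μM by molecular weight.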
On the technique in general: Resazurin is reduced to fluorescent resorufin, in cell work by metabolically active cells.

The test system of series [2] is Trypanosoma brucei rhodesiense. In words: Antitrypanosomal activity against Trypanosoma brucei rhodesiense STIB900 after 70 hrs by alamar blue assay. To be noted: STIB900, 70 h. The format is functional, organism-based.
The nature of series [3]: Selectivity index, ratio of IC50 for rat L6 cells to IC50 for Trypanosoma brucei rhodesiense STIB900. The note with it: read-out: Ratio IC50. The format is toxicity, cell-based. The gist of the method: (§1)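 Each index is L6 IC50 divided by parasite IC50. L6 values are from the 70 h resazurin assay. T. b. rhodesiense STIB900 values are from the 70 h resazurin assay. P. falciparum K1 values are from erythrocytic-stage [³H]-hypoxanthine incorporation: 48 h drug exposure, then 24 h with label. L. donovani values are from the 72 h axenic amastigote CellTiter assay.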

For series [4], the system named is Plasmodium falciparum. In words: Antiplasmodial activity against chloroquine-resistant Plasmodium falciparum K1 infected in human erythrocytes after 48 hrs assessed as [3H]hypoxanthine incorporation by liquid scintillation counting. The format is functional, organism-based.
The nature of series [5]: Selectivity index, ratio of IC50 for rat L6 cells to IC50 for Plasmodium falciparum K1. It is filed as toxicity, cell-based. To be noted: read-out: Ratio IC50. In outline: as §1
The subject of series [6] is Leishmania donovani. In words: Antileishmanial activity against Leishmania donovani MHOM/SD/62/1S-CL2D. The format is functional, organism-based. The gist of the method:
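Axenic amastigotes (MHOM/SD/62/1S-CL2_D) adapted from promastigotes and grown in amastigote medium at 37 °C. 6 × 10⁴ parasites per well were exposed to 2-fold serial dilutions for 72 h at 37 °C in humidified 5% CO₂. Growth was read with tetrazolium CellTiter reagent as absorbance at 490 nm. IC50 came from a four-parameter dose–response fit; duplicate determinations were averaged.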

Where only a bound is given, the exact number is not on record here.

Take `c1cc(C2=NCCN2)cc(-c2cn(-c3ccc(C4=NCCN4)cc3)nn2)c1`: the IC50 (as a rule, the concentration that gives 50% inhibition) in series [1] was 127 µM; in series [2], 200 nM; in series [4] it was 84 nM; in series [6], more than 100 µM. For the same molecule, the selectivity ratio turned out to be 635 in series [3] and 1510 in series [5].
As for `Oc1cc(C2=NCCN2)ccc1-n1cc(-c2cccc(C3=NCCN3)c2)nn1`, the IC50 in series [1] was more than 187 µM; in series [2] it was 11100 nM; in series [4], 159 nM; in series [6], more than 100 µM. Moreover, the selectivity ratio was more than 17 in series [3] and more than 1180 in series [5].
As to `COc1cc(C(=N)NC(C)C)ccc1-n1cc(-c2cccc(C(=N)NC(C)C)c2)nn1`, the concentration for half-maximal inhibition (IC50) is more than 159 µM in series [1], 1960 nM in series [2], 55 nM in series [4] and more than 100 µM in series [6]. The selectivity ratio in series [3] was more than 81; in series [5], more than 2890.
In the case of `COc1cc(C2=NCCN2)ccc1-c1cn(-c2ccc(C3=NCCN3)cc2)nn1`, the concentration for half-maximal inhibition (IC50) is 142 µM in series [1], 116 nM in series [2], 11 nM in series [4] and more than 100 µM in series [6]. For the same molecule, the values for the selectivity ratio in series [3] and in series [5] were 1220 and 12900, respectively.
Turning to `COc1ccc(C(=N)NC(C)C)cc1-c1cn(-c2cccc(C(=N)NC(C)C)c2)nn1`, the 50% inhibitory concentration (IC50) was more than 176 µM in series [1], 1250 nM in series [2], 106 nM in series [4] and more than 100 µM in series [6]. Also, the selectivity ratio is more than 141 in series [3] and more than 1660 in series [5].
As to `COc1cc(C2=NCCN2)ccc1-c1cn(-c2cccc(C3=NCCN3)c2)nn1`, the concentration for half-maximal inhibition (IC50) is more than 172 µM in series [1], 4020 nM in series [2], 64 nM in series [4] and more than 100 µM in series [6]. In addition, the values for the selectivity ratio in series [3] and in series [5] were more than 43 and more than 2690, respectively.
For the molecule `Oc1cc(C2=NCCN2)ccc1-n1cc(-c2ccc(C3=NCCN3)cc2)nn1`, the IC50 in series [1] was more than 198 µM; in series [2], 998 nM; in series [4] it was 41 nM; in series [6], more than 100 µM. Moreover, the selectivity ratio in series [3] was more than 198; in series [5], more than 4830.
For the molecule `COc1ccc(C(=N)NC(C)C)cc1-n1cc(-c2ccc(C(=N)NC(C)C)cc2)nn1`, the half-maximal inhibitory concentration (IC50) in series [1] was more than 173 µM; in series [2] it was 447 nM; in series [4], 195 nM; in series [6] it was more than 100 µM. Besides, the results for the selectivity ratio in series [3] and in series [5] were more than 387 and more than 887, respectively.
As to `Oc1ccc(C2=NCCN2)cc1-n1cc(-c2cccc(C3=NCCN3)c2)nn1`, the IC50 is more than 174 µM in series [1], 102000 nM in series [2], 325 nM in series [4] and more than 100 µM in series [6]. Further, the selectivity ratio was more than 2 in series [3] and more than 535 in series [5].
Turning to `CC(C)NC(=N)c1cccc(-c2cn(-c3cccc(C(=N)NC(C)C)c3)nn2)c1`, the concentration for half-maximal inhibition (IC50) in series [1] is more than 184 µM; in series [2], 14800 nM; in series [4], 118 nM; in series [6] it was more than 100 µM. The selectivity ratio in series [3] was more than 12; in series [5], more than 1560.
Turning to `CC(C)NC(=N)c1ccc(-c2cn(-c3cc(C(=N)NC(C)C)ccc3O)nn2)cc1`, the IC50 is more than 170 µM in series [1], 15100 nM in series [2], 5270 nM in series [4] and more than 100 µM in series [6]. The selectivity ratio in series [3] is more than 11; in series [5], more than 32.
Take `COc1ccc(C2=NCCN2)cc1-n1cc(-c2cccc(C3=NCCN3)c2)nn1`: the IC50 in series [1] is more than 172 µM; in series [2] it was 7830 nM; in series [4], 30 nM; in series [6] it was more than 100 µM. In addition, the figures for the selectivity ratio in series [3] and in series [5] were more than 22 and more than 5730, respectively.
`COc1cc(C2=NCCN2)ccc1-n1cc(-c2ccc(C3=NCCN3)cc2)nn1`: the concentration for half-maximal inhibition (IC50) in series [1] is more than 176 µM; in series [2] it was 675 nM; in series [4], 17 nM; in series [6], more than 100 µM. The selectivity ratio is more than 261 in series [3] and more than 10400 in series [5].
`Oc1cc(C2=NCCN2)ccc1-c1cn(-c2cccc(C3=NCCN3)c2)nn1`: the half-inhibitory concentration (IC50) is more than 183 µM in series [1], 606 nM in series [2], 16 nM in series [4] and more than 100 µM in series [6]. The selectivity ratio is more than 302 in series [3] and more than 11400 in series [5].
For `CC(C)NC(=N)c1cccc(-c2cn(-c3cc(C(=N)NC(C)C)ccc3O)nn2)c1`, the half-inhibitory concentration (IC50) is more than 167 µM in series [1], 13900 nM in series [2], 739 nM in series [4] and more than 100 µM in series [6]. For the same molecule, the selectivity ratio was more than 12 in series [3] and more than 226 in series [5].
On to `COc1ccc(C(=N)NC(C)C)cc1-c1cn(-c2ccc(C(=N)NC(C)C)cc2)nn1`, for which the IC50 in series [1] was more than 177 µM; in series [2] it was 77 nM; in series [4] it was 26 nM; in series [6] it was more than 100 µM. The values for the selectivity ratio in series [3] and in series [5] were more than 2300 and more than 6810, respectively.
On to `c1cc(C2=NCCN2)cc(-n2cc(-c3ccc(C4=NCCN4)cc3)nn2)c1`, for which the IC50 is 133 µM in series [1], 461 nM in series [2], 95 nM in series [4] and more than 100 µM in series [6]. In addition, the results for the selectivity ratio in series [3] and in series [5] were 289 and 1400, respectively.
Turning to `COc1cc(C2=NCCN2)ccc1-n1cc(-c2cccc(C3=NCCN3)c2)nn1`, the IC50 in series [1] is more than 173 µM; in series [2], 1870 nM; in series [4] it was 58 nM; in series [6], more than 100 µM. The selectivity ratio was more than 93 in series [3] and more than 2980 in series [5].
In the case of `Oc1ccc(C2=NCCN2)cc1-c1cn(-c2cccc(C3=NCCN3)c2)nn1`, the IC50 is more than 183 µM in series [1], 11700 nM in series [2], 52 nM in series [4] and more than 100 µM in series [6]. In addition, the selectivity ratio was more than 16 in series [3] and more than 3520 in series [5].
As for `COc1ccc(C(=N)N)cc1-c1cn(-c2cccc(C(=N)N)c2)nn1`, the half-maximal inhibitory concentration (IC50) in series [1] is more than 200 µM; in series [2], 1650 nM; in series [4], 24 nM; in series [6], more than 100 µM. Moreover, the selectivity ratio in series [3] was more than 121; in series [5], more than 8330.
On to `N=C(N)c1ccc(-c2cn(-c3cc(C(=N)N)ccc3O)nn2)cc1`, for which the IC50 in series [1] was more than 203 µM; in series [2], 6640 nM; in series [4] it was 1230 nM; in series [6], more than 100 µM. The figures for the selectivity ratio in series [3] and in series [5] were more than 31 and more than 165, respectively.
For the molecule `Oc1ccc(C2=NCCN2)cc1-n1cc(-c2ccc(C3=NCCN3)cc2)nn1`, the 50% inhibitory concentration (IC50) was more than 175 µM in series [1], 19600 nM in series [2], 885 nM in series [4] and more than 100 µM in series [6]. Besides, the selectivity ratio in series [3] is more than 9; in series [5], more than 198.
As to `CC(C)NC(=N)c1cccc(-n2cc(-c3cc(C(=N)NC(C)C)ccc3O)nn2)c1`, the half-inhibitory concentration (IC50) in series [1] was more than 170 µM; in series [2], 10900 nM; in series [4], 229 nM; in series [6], more than 100 µM. In addition, the selectivity ratio in series [3] was more than 16; in series [5], more than 742.
`COc1ccc(C2=NCCN2)cc1-n1cc(-c2ccc(C3=NCCN3)cc2)nn1`: the concentration for half-maximal inhibition (IC50) in series [1] was more than 170 µM; in series [2] it was 162 nM; in series [4], 22 nM; in series [6] it was more than 100 µM. Also, the selectivity ratio in series [3] is more than 1050; in series [5], more than 7730.
In the case of `COc1cc(C(=N)NC(C)C)ccc1-n1cc(-c2ccc(C(=N)NC(C)C)cc2)nn1`, the 50% inhibitory concentration (IC50) in series [1] is more than 164 µM; in series [2], 328 nM; in series [4], 19 nM; in series [6], more than 100 µM. Further, the selectivity ratio in series [3] was more than 500; in series [5] it was more than 8630.
Take `COc1ccc(C(=N)NC(C)C)cc1-n1cc(-c2cccc(C(=N)NC(C)C)c2)nn1`: the IC50 in series [1] was 131 µM; in series [2], 10100 nM; in series [4], 125 nM; in series [6] it was more than 100 µM. The selectivity ratio in series [3] stood at 13; in series [5], 1050.
As for `N=C(N)c1cccc(-c2cn(-c3cc(C(=N)N)ccc3O)nn2)c1`, the IC50 is more than 209 µM in series [1], 49600 nM in series [2], 8930 nM in series [4] and more than 100 µM in series [6]. For the same molecule, the selectivity ratio in series [3] was more than 4; in series [5] it was more than 23.
For the molecule `N=C(N)c1ccc(-c2cn(-c3ccc(C(=N)N)cc3O)nn2)cc1`, the IC50 is more than 216 µM in series [1], 501 nM in series [2], 170 nM in series [4] and more than 100 µM in series [6]. For the same molecule, the results for the selectivity ratio in series [3] and in series [5] were more than 431 and more than 1270, respectively.
As to `COc1cc(C(=N)NC(C)C)ccc1-c1cn(-c2ccc(C(=N)NC(C)C)cc2)nn1`, the IC50 in series [1] was more than 166 µM; in series [2], 201 nM; in series [4], 13 nM; in series [6] it was more than 100 µM. Besides, the figures for the selectivity ratio in series [3] and in series [5] were more than 826 and more than 12800, respectively.
